Data reported in ChEMBL document CHEMBL4033796, “4-Amino-7,8-dihydro-1,6-naphthyridin-5(6 H)-ones as Inhaled Phosphodiesterase Type 4 (PDE4) Inhibitors: Structural Biology and Structure-Activity Relationships” (J Med Chem, 2018).
Converted amounts (≈) assume the structure as drawn. The source made the active and inactive calls. The rule behind the calls is not given here.

Assays:
[1] = Inhibition of PDE4 in human whole blood PBMC assessed as reduction in LPS-induced TNFalpha production after 24 hrs by ELISA
Outline: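 Heparinized whole blood from healthy donors was preincubated with LPS (1 μg/mL final) at 37 °C for 10 min. It was then added to compounds in DMSO and incubated 24 h at 37 °C with agitation, then centrifuged. Serum TNF-α was measured by sandwich ELISA with TMB read-out at 450 nm. Experiments were done 2−3 times and duplicates were averaged.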

[2] = biological target: 3',5'-cyclic-AMP phosphodiesterase 4B (Homo sapiens, UniProt Q07343); assay: Inhibition of recombinant human PDE4B1 using [3H]-cAMP as substrate […] measured after 60 mins by scintillation proximity assay
Outline: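 Compounds ranged from 10 μM to 10 pM. The reaction was started with PDE4 enzyme and run 60 min at room temperature with agitation (about 10−20% conversion), then stopped with SPA beads. [3H]-AMP was counted by scintillation.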

[3] = Apparent permeability of the compound by PAMPA assay; type: physicochemical
[4] = Thermodynamic solubility of the compound at 37 degC
[5] = Cmax in Sprague-Dawley rat at 500 ug/kg, iv; type: ADME; design: dose 500 ug/kg, route intravenous; settings: in vivo, 0.5 mg/kg
[6] = AUC in Sprague-Dawley rat at 500 ug/kg, iv; type: ADME; settings: in vivo, 0.5 mg/kg
[7] = Volume of distribution at steady state in Sprague-Dawley rat at 500 ug/kg, iv; type: ADME; settings: in vivo, 0.5 mg/kg, read-out: Vdss
[8] = Half life in Sprague-Dawley rat at 500 ug/kg, iv; type: ADME; settings: in vivo, 0.5 mg/kg
[9] = Clearance in Sprague-Dawley rat at 500 ug/kg, iv; type: ADME; settings: in vivo, 0.5 mg/kg
[10] = system: Lung; assay: Drug level in Sprague-Dawley rat lung at 1000 ug/kg, it administered as dry powder measured over 24 hrs post dose; type: ADME, tissue-based; settings: in vivo, inhaled_or_intranasal, 1 mg/kg
Outline: (§1)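 Dry powder (5% w/w with lactose) was given intratracheally to rats. Compound was recovered from lung biopsies at times over a 24 h period and expressed as percentage of the total administered dose.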

[11] = Plasma concentration in Sprague-Dawley rat at 1000 ug/kg, it measured up to 1 hr post dose; type: ADME, cell-free; settings: inhaled or intranasal, 1 mg/kg
[12] = system: Rattus norvegicus; assay: (§2) Antiinflammatory activity in Sprague-Dawley rat LPS-induced neutrophilia model assessed as inhibition of LPS-induced increase in netrophils in bronchoalveolar lavage at 1000 ug/kg, it administered single dose as microspray dosed 1 hr prior to nebulized LPS challenge measured after 4 hrs by flow cytometric analysis; type: functional
Outline: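 Compound was suspended in PBS with 0.2% Tween 80, homogenized, and lower doses were made by 1:10 dilution. Rats (male Sprague-Dawley, 230−280 g, fasted, isoflurane) received 0.2 mL intratracheally by microsprayer, about 1 cm above the carina. Nebulized LPS challenge (30 mL over 40 min) followed 1 h later. BAL neutrophils were counted by flow cytometry 4 h after challenge.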

[13] = system: Rattus norvegicus; assay: as §2, with “at 100 to 3000” for “at 1000”, “administered as” for “administered”, “dose via dry powder insufflator” for “dose as microspray”, “1 to 18 hrs” for “1 hr”; type: functional
Outline: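 Male Sprague-Dawley rats (230−280 g, fasted) were anaesthetized with isoflurane. Micronized compound co-mixed with lactose (5 mg of mix) was insufflated intratracheally through a cannula with 5 mL air. One or 18 h later, LPS solution (30 mL) was nebulized into a chamber over 40 min. After 4 h, BAL was done with 2 × 2 mL PBS and neutrophils were counted by flow cytometry. Controls were lactose alone and fluticasone (10% in lactose).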

[14] = system: Rattus norvegicus; assay: Pro-inflammatory activity in Sprague-Dawley rat assessed as increase in neutrophils in bronchoalveolar lavage at 1000 ug/kg, it administered as single dose via dry powder insufflator after 18 hrs post dose by flow cytometric analysis relative to basal level; type: ADME; settings: in vivo, inhaled_or_intranasal, 1 mg/kg
[15] = system: Rattus norvegicus; assay: Pro-inflammatory activity in Sprague-Dawley rat assessed as increase in neutrophils in bronchoalveolar lavage at 3000 ug/kg, it administered as single dose via dry powder insufflator after 18 hrs post dose by flow cytometric analysis relative to basal level; type: ADME; settings: in vivo, inhaled_or_intranasal, 3 mg/kg
Outline: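 Fasted male Sprague-Dawley rats (230−280 g) under isoflurane received 5 mg […] co-mixed with lactose, delivered intratracheally by DP-4 insufflator with 5 mL air. 18 h later, LPS (1:100 dilution of 10 mg/mL in PBS; 30 mL) was nebulized in chambers over 40 min. BAL was taken 4 h later and neutrophils were counted by flow cytometry. Lactose-only control.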

[16] = system: Mustela putorius furo; assay: Toxicity in ferret assessed as emesis at 30 ug/kg, it administered as dry powder co-mixtured with lactose after 1 hr post dose; settings: in vivo, inhaled_or_intranasal, 0.03 mg/kg
[17] = system: Mustela putorius furo; assay: Toxicity in it dosed ferret assessed as emesis administered as dry powder co-mixtured with lactose after 1 hr post dose; type: organism-based; settings: in vivo, inhaled_or_intranasal
[18] = system: Lung; assay: Drug level in Sprague-Dawley rat lung at 1000 ug/kg, it administered as dry powder measured up to 6 hrs post dose; type: ADME, tissue-based; settings: in vivo, inhaled_or_intranasal, 1 mg/kg; outline: as §1
[19] = system: Lung; assay: Drug level in Sprague-Dawley rat lung at 1000 ug/kg, it administered as dry powder measured at 6 hrs post dose; type: ADME, tissue-based; settings: in vivo, inhaled_or_intranasal, 1 mg/kg; outline: as §1
[20] = system: Lung; assay: Drug level in Sprague-Dawley rat lung at 1000 ug/kg, it administered as dry powder measured up to 18 hrs post dose; type: ADME, tissue-based; settings: in vivo, inhaled_or_intranasal, 1 mg/kg; outline: as §1
[21] = Thermodynamic solubility of the compound at 22 degC; type: physicochemical; settings: read-out: Therm_solubility
[22] = species: Rattus norvegicus; settings: Sprague-Dawley, 2000 ug/kg
[23] = species: Rattus norvegicus; settings: Sprague-Dawley, 2000 ug/kg; remark: listed apart in the source

3',5'-cyclic-AMP phosphodiesterase 4B, sequence (Q07343 whole entry): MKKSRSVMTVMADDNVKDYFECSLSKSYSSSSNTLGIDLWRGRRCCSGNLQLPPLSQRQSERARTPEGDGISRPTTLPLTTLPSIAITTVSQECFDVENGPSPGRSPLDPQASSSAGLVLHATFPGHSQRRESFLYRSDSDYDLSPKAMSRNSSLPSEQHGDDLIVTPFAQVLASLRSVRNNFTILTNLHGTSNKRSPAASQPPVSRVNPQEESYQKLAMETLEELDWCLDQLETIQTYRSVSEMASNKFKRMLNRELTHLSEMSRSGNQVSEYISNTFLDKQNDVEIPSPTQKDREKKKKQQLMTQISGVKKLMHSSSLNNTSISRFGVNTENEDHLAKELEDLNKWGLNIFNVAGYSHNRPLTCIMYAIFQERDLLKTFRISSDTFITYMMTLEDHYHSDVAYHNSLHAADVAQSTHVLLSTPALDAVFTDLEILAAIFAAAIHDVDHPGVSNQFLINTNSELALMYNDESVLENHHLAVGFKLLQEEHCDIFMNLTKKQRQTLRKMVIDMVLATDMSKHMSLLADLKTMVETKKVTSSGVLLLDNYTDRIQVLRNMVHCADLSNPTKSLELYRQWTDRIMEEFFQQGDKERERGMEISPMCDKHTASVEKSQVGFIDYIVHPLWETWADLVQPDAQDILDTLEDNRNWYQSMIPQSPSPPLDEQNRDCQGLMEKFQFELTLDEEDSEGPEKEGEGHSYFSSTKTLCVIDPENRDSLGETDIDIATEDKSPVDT

SMILES	IC50 [1]	IC50 [2]	also measured
COC(=O)c1ccc(O)c(-c2cccc(-c3cc(Nc4cccc(OC)c4)c4c(n3)CCNC4=O)c2)c1	4.2 nM	5.6 nM	
O=C(NC1CC1)c1cccc(-c2cccc(-c3cc(Nc4ccnc5ccccc45)c4c(n3)CCNC4=O)c2)c1	0.46 nM	0.27 nM	
O=C1NCCc2nc(-c3ccccc3)cc(Nc3cccc4c3ccc[n+]4[O-])c21	0.47 nM	0.43 nM	
O=C(NC1CC1)c1cccc(-c2cccc(-c3cc(Nc4cccc5ncccc45)c4c(n3)CCNC4=O)c2)c1	0.12 nM	0.17 nM	Papp [3]: 0.15 ×10⁻⁶ cm/s; solubility thermodynamic [4]: 4 µg/mL (≈ 7.61 µM); Cmax [5]: 118 ng/mL; AUC [6]: 108 ng·h/mL; Vd [7]: 3.9 L/kg; half-life [8]: 54 min; clearance [9]: 79 mL/min/kg; Drug uptake [10]: 15%; concentration at 1 h [11]: < 5 ng/mL; inhibition in vivo at 1 mg/kg [12]: 58%; Imax [13]: 35%; fold change (FC) [14]: 0.7; fold change (FC) [15]: 1.3; Activity [16]: Non-Toxic; Activity [17]: Dose-dependent effect; Drug uptake [18]: 36%; Drug uptake [19]: 20%; Drug uptake [20]: 18%
NC(=O)c1cccc(Nc2cc(-c3ccccc3)nc3c2C(=O)NCC3)c1		12 nM	
O=C1NCCc2nc(-c3ccccc3)cc(Nc3cccc4ncccc34)c21	0.92 nM	0.96 nM	
CNC(=O)c1cnc(-c2ccccc2)cc1Nc1cccc2ncccc12		5800 nM	
COc1cccc(Nc2cc(-c3ccccc3)ncc2C(N)=O)c1		240 nM	
O=C(O)c1ccc(-c2cccc(-c3cc(Nc4cccc5ncccc45)c4c(n3)CCNC4=O)c2)cc1	0.52 nM	0.11 nM	
O=C1NCCc2nc(-c3ccccc3)cc(Nc3cccc4cnccc34)c21		14 nM	
COc1cccc(Nc2cc(-c3cccc(OC)c3)nc3c2/C(=N/O)NCC3)c1		2000 nM	
COc1cc(Nc2cc(-c3ccccc3)nc3c2C(=O)NCC3)cc(OC)c1		27 nM	
O=C1NCCc2nc(-c3ccccc3)cc(Nc3ccc(CCO)cc3)c21		12 nM	
O=C1NCCc2nc(-c3ccccc3)cc(NCc3ccncc3)c21		25 nM	
O=C(NC1CC1)c1cccc(-c2cccc(-c3cc(Nc4cccc5c4ccc[n+]5[O-])c4c(n3)CCNC4=O)c2)c1	0.075 nM	0.045 nM	
COc1cccc(Nc2cc(-c3cccc(-c4cc(C(=O)O)ccc4O)c3)nc3c2C(=O)NCC3)c1	140 nM	9.6 nM	
O=C1NCCc2nc(-c3ccccc3)cc(Nc3nn(-c4ccccc4)c4ncccc34)c21		56 nM	
NC(=O)c1cnc(-c2ccccc2)cc1Nc1cccc2ncccc12		35 nM	
COc1cccc(Nc2cc(-c3ccccc3)nc3c2C(=O)NC(C)C3)c1 (stereo not drawn)	270 nM	120 nM	
O=C1NCCc2nc(-c3ccccc3)cc(NCCc3ccncc3)c21		12 nM	
O=C1NCCc2nc(-c3cccc(-c4cccc(O)c4)c3)cc(Nc3cccc4ncccc34)c21	0.5 nM	0.89 nM	
O=C(Nc1c(Cl)cncc1Cl)c1ccc(OC(F)F)c(OCC2CC2)c1 [ROFLUMILAST]	4 nM		solubility thermodynamic [21]: 0.52 µg/mL (≈ 1.29 µM); inhibition in vivo at 1 mg/kg [12]: 80%; inhibition [22]: Active; inhibition [23]: inactive
N#Cc1cccc(Nc2cc(-c3ccccc3)nc3c2C(=O)NCC3)c1	13 nM	3.3 nM	
COc1cccc(Nc2cc(-c3cccc(Sc4cccc(OC)c4)c3)nc3c2C(=O)NCC3)c1	3.4 nM	1.6 nM	
N#C/N=C1\NCCc2nc(-c3ccc(F)c(F)c3)cc(Nc3cccc4ncccc34)c21	17 nM	0.89 nM	
O=C1NCCc2nc(-c3ccccc3)cc(Nc3ccc(C[C@@H](O)CO)cc3)c21	0.49 nM	8.7 nM	
O=C1NCCc2nc(-c3ccccc3)cc(Nc3cccc(CO)c3)c21		24 nM	
